Source: PubChem (several laboratories)
NPY1 pot ag: NPY-Y1 receptor potentiators or agonists, primary screen, cell-based | NPY-Y1 expressing cells, potentiator/agonist activation | activation, % at 3.6 µM | hit rate 0.37% among 220,000 | Neuropeptide Y receptor type 1 (Homo sapiens), P25929; in the data active = activation above about 33%, passing the limit was not always enough;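 also: cells stimulated with NPY at EC10 then isoproterenol at EC100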
Target sequence (P25929 whole entry, looked up): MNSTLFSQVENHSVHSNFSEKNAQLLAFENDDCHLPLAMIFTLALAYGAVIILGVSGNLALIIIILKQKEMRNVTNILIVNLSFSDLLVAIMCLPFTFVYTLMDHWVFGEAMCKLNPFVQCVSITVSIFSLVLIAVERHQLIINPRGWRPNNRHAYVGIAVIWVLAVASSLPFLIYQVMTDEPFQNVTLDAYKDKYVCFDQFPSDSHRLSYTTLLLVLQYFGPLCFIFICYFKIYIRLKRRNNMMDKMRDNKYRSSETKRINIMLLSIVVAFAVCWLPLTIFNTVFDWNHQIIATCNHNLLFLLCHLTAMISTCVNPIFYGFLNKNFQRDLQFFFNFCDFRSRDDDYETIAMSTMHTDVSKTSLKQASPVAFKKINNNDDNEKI
Insulin prom inh: inhibitors of insulin promoter-driven GFP, primary screen, imaging, TRM-6 cells, eGFP reporter, cell count; reporter expression induced with tamoxifen; inhibition, % at 2 µM; hit rate 0.9% among 130,000;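 active = inhibition above the mean plus 3 SD, with well images judged a real hit on visual review, cut at about 60% in these data, passing the limit was not always enough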
NPY Y2 blocker: NPY-Y2 receptor antagonists, primary screen, cell-based | hit rate 0.99% among 140,000 | AID 793, 2007 | NPY-Y2 expressing cells, antagonist mode | inhibition, % at 2.7 µM; in the data active = inhibition above about 17%
NPY2 pot ag: NPY-Y2 potentiators or agonists, primary screen, cell-based; Neuropeptide Y receptor type 2 (Homo sapiens), P49146; cells expressing NPY-Y2, potentiator/agonist read-out; activation, % at 3.6 µM; hit rate 0.45% among 220,000; in the data active = activation above about 27%;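 also: cells stimulated with NPY near EC25 plus isoproterenol at EC100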
RAM network inh: inhibitors of the yeast RAM network, primary screen, dse1pr::URA3 reporter, 5-FOA selection | S. cerevisiae dse1pr::URA3 reporter, 5-FOA growth OD615, 2 d; analog-sensitive cbk1-as2 kinase mutant strain | hit rate 1.8% among 190,000 | inhibition, % at 50 µM;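 active = inhibition above a set limit, 3 SD over mean compound inhibition, cut at about 8.4% in these data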;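 also: inhibition rescues growth on 5-FOA so higher OD means more RAM inhibition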
NPY Y1 blocker: NPY-Y1 receptor antagonists, primary screen, cell-based. Neuropeptide Y receptor type 1 (Homo sapiens), P25929. HEK293-CNG Y1 cells, membrane potential fluorescence; NPY at EC95, then isoproterenol. inhibition, % at 3.6 µM. hit rate 1% among 200,000. AID 1040, 2008;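 active = inhibition above the campaign mean inhibition of all tested compounds plus 3 SD, cut at about 20% in these data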
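Material: HEK293 Y1/CNG channel cell line | Also added: NPY (25 nM), isoproterenol (1 µM), Ro 20-1724 (25 µM) | Compound: One concentration, 3.6 µM, in 0.4% DMSO | Schedule: 3 h dye uptake, 1 h room-temperature compound, 45 min post-isoproterenol | Signal: Membrane-potential fluorescent dye readout | Read-out: % inhibition of NPY effect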
Of the large screens only hits and unclear results are named; the others gave an inactive call. In the library only some 3.8% were active in any assay of this set; here they are far more common.

Cc1onc(-c2c(Cl)cccc2Cl)c1/C(N)=N/OC(=O)C1CC1	none (no result: Insulin prom inh, NPY Y2 blocker, RAM network inh, NPY Y1 blocker)
Cc1cccc(OCc2nc(C#N)c(N3CCCC3)o2)c1	none (no result: Insulin prom inh, NPY Y2 blocker, RAM network inh, NPY Y1 blocker)
Cc1ccc(OCCNC(=O)/C=C/c2ccccc2)cc1C	none
COc1ccc(OC)c2[nH]c(=O)c(CCNC(=O)c3ccc(Br)o3)cc12	Insulin prom inh 86
CC(c1c(O)c2ccccc2[nH]c1=O)C1(C)CCC(O)C(C)(C)O1 (centres undefined)	none (no result: Insulin prom inh, NPY Y2 blocker)
Cc1cc(C)c(C(=O)COC(=O)CCNS(=O)(=O)c2c(Cl)cccc2Cl)cc1C	RAM network inh 10.3
c1ccc2c(N3CCCCC3)nc(N3CCOCC3)nc2c1	none (no result: NPY Y2 blocker)
COC(=O)[C@@]1(Cc2ccc(F)cc2)[C@H]2c3cc(C(=O)N(C)C)n(CCc4ccc(OC)c(Br)c4)c3C[C@H]2CN1C(=O)c1ccccc1	RAM network inh 8.7
OC(CNCCC(c1ccccc1)c1ccccc1)COc1ccccc1 (centres undefined)	NPY1 pot ag 96, NPY2 pot ag 89 (no result: Insulin prom inh, NPY Y2 blocker)
COCCNCC(O)CON=C1c2ccccc2-c2ccccc21 (centres undefined)	NPY1 pot ag 101, NPY2 pot ag 92 (no result: NPY Y2 blocker)
Cc1[nH]c2ccccc2c1/C=C/c1nc2ccccc2c(=O)n1CCO	none (no result: NPY Y2 blocker)
CCC1(C)Cc2ccccc2-c2nc3n(c(=O)c21)CCCCC3 (centres undefined)	none
COc1ccc(N2CCN(c3ccc(N4C(=O)CC(C)C4=O)cc3[N+](=O)[O-])CC2)cc1 (centres undefined)	Insulin prom inh 77 (no result: NPY Y2 blocker)
CCN(CC)C(=O)C1CCCN(Cc2nc(-c3cccs3)no2)C1 (centres undefined)	none (no result: Insulin prom inh, NPY Y2 blocker)
N#C/C(=N\Nc1ccccc1)C(=N)N1CCCCCC1	none (no result: Insulin prom inh, NPY Y2 blocker, RAM network inh, NPY Y1 blocker)
O=C(c1ccccc1)c1ccc(OCC(=O)N2CCOCC2)cc1	none (no result: NPY Y2 blocker)
COc1ccccc1C(=O)Nc1nsc(-c2ccccc2)n1	none (no result: Insulin prom inh, NPY Y2 blocker, RAM network inh, NPY Y1 blocker)
CCOC(=O)c1sc(S(C)(=O)=O)c2c1CC(C)(C)C/C2=N/O	none (no result: Insulin prom inh, NPY Y2 blocker, RAM network inh, NPY Y1 blocker)
CCOC(=O)N1CCC(NC(=O)c2cnc3n(c2=O)CCS3)CC1	none (no result: Insulin prom inh, NPY Y2 blocker)
COc1ccc(-n2cc(-c3ccc(Br)cc3)[nH]c2=S)cc1	RAM network inh 9.6 (no result: Insulin prom inh, NPY Y2 blocker)
O=C(CNc1ccc(C(F)(F)F)cc1[N+](=O)[O-])OCC(=O)c1ccccc1	RAM network inh 11
O=C(O)c1cn(-c2ccccc2)c(=O)c2ccccc12	Insulin prom inh 70.0
CC(=O)C1=C(C)NC(SCC(=O)c2ccc(Cl)cc2)=C(C#N)C1CC(C)C (centres undefined)	RAM network inh 9.1
COc1ccccc1-n1c(=O)c(C#N)c(-c2ccc([N+](=O)[O-])cc2)c2cc(C(=O)c3ccccc3O)cnc21	NPY1 pot ag 73, NPY2 pot ag 49 (no result: Insulin prom inh, NPY Y2 blocker, RAM network inh, NPY Y1 blocker)
CCOc1cc(NC(=O)c2cccs2)c(OCC)cc1NC(=O)c1ccccn1	none (no result: Insulin prom inh, NPY Y2 blocker)
CCC(C)(C)n1nnnc1C(c1ccc(C)cc1)N1CCC(C)CC1 (centres undefined)	NPY Y2 blocker 20, NPY Y1 blocker 39
COc1ccc(N2CCN(c3oc(COc4ccccc4Cl)nc3C#N)CC2)cc1	NPY Y2 blocker 25, NPY Y1 blocker 42 (no result: Insulin prom inh)
COCCNC(=O)COC(=O)c1ccc(OCC(=O)Nc2ccccc2OC)c(OC)c1	none (no result: Insulin prom inh, NPY Y2 blocker)
CCOc1ccccc1C(=O)Nc1ccsc1C(=O)OC	NPY Y2 blocker 20, NPY Y1 blocker 21
O=C(NCc1ccccc1)c1cc(-c2cccc(O)c2)on1	none (no result: Insulin prom inh, NPY Y2 blocker)
COC(=O)c1c(NC(=O)c2ccccc2)sc2c1CC(C)(C)OC2	none
COc1ccc(S(=O)(=O)Nc2cccc(F)c2)cc1C	none (no result: NPY Y2 blocker)
CC(=O)Nc1ccc(C(=O)OCC(=O)Nc2ccccc2Sc2ccccc2)cc1	none
COc1ccc(CCNC(=O)CSc2nnc(-c3ccc(F)cc3)o2)cc1OC	none (no result: Insulin prom inh)
O=C(COc1ccc2ccccc2c1CN1CCOCC1)N1CCc2ccccc21	NPY Y2 blocker 28, NPY Y1 blocker 22 (no result: Insulin prom inh)
CCSc1nc2cc(OC)c(OC)cc2c(=O)n1CCc1ccccc1	RAM network inh 8.6
CCCSc1nc(-c2ccccc2)cc(C(F)(F)F)c1C#N	none
CCCC(=O)Nc1sc2c(c1C(=O)OCC)CC(C)(C)OC2	Insulin prom inh 75 (no result: NPY Y2 blocker)
CCc1nn(-c2ccccc2)c(N)c1C#N	Insulin prom inh 60.0
O=C(CCn1c(=O)c2ccccc2n(Cc2cc(=O)n3ccccc3n2)c1=O)NCc1ccco1	RAM network inh 11
COC(=O)[C@@]1(Cc2ccc(OC)cc2)[C@H]2c3cc(C(=O)N4CCCC4)n(Cc4ccc(C)o4)c3C[C@H]2CN1C(=O)c1ccccc1	NPY Y2 blocker 23, NPY Y1 blocker 32
COc1ccc(-c2cc(N3C(=O)Nc4ccccc4N3O)n[nH]2)cc1	none (no result: Insulin prom inh)
N#CCC(=O)Nc1ccc(C(=O)OCC(=O)Nc2ccccc2Sc2ccccc2)cc1	RAM network inh 8.4 (no result: NPY Y2 blocker)
O=C(NCCc1ccccc1)N1c2ccccc2Sc2ccccc21	RAM network inh 9.8
CCOC(=O)Nc1ccc2c(c1)N(C(=O)CCN1CCN(C)CC1)c1ccccc1S2	none
Cc1ccc2cc(C#N)c(N3CCCC3)nc2c1C	none
Cc1ccc(C(C(=O)NC2CCCCC2)N(CC2CCCO2)C(=O)CNC(=O)c2cccs2)cc1 (centres undefined)	RAM network inh 8.9
N#C/C(C(N)=O)=c1/ccc2c(c1)N1C3=C(CCCC3)CC3CCCCC31N=2 (centres undefined)	NPY1 pot ag 51.0, NPY2 pot ag 47.0 (no result: Insulin prom inh)
CC(C)c1nnc(SCC(=O)N2CCc3ccccc32)n1N	none (no result: Insulin prom inh, NPY Y2 blocker)
CC(=O)c1ccc(NC(=O)Nc2cccc(Cl)c2)cc1	none
O=C(CCC1CCCN(Cc2ccncc2)C1)NCc1ccc(F)c(F)c1 (centres undefined)	none (no result: Insulin prom inh, NPY Y2 blocker)
